According to ChEMBL document CHEMBL5107994, “Biphenyl scaffold for the design of NMDA-receptor negative modulators: molecular modeling, synthesis, and biological activity” (RSC Med Chem, 2022):
Calls of active or inactive are those of the source. No cut-off for these calls is given here.

Key:
[1] = target: T1, Glutamate NMDA receptor (Rattus norvegicus) (UniProt P35439+Q00959+Q00960+Q00961+Q62645+Q8VHN2+Q9R1M7); assay: Negative allosteric modulator activity at NMDA receptor in Wistar rat hippocampal CA1 neuronal membrane assessed as inhibition of NMDA and glycine induced current response at 30 uM by whole-cell patch clamp technique; format: cell membranes; details: Hippocampal CA1 neurone
Outline: (§1)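 Male Wistar rats, 13–18 d old. CA1 pyramidal neurons isolated from hippocampal slices by vibrodissociation. Whole-cell patch clamp at room temperature, holding potential –80 mV, with 70–80% series-resistance compensation. Currents evoked by 100 μM NMDA plus 10 μM glycine. Percent block of the steady-state current measured at each compound concentration. Means ± SD from at least four experiments.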

Glutamate NMDA receptor [2] = assay: Negative allosteric modulator activity at NMDA receptor in Wistar rat hippocampal CA1 neuronal membrane assessed as inhibition of NMDA and glycine induced current response by whole-cell patch clamp technique; format: cell membranes; details: hippocampal ca1 neurone
Outline: (§2)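 Acutely vibrodissociated CA1 pyramidal neurons from 13–18-day male Wistar rats, whole-cell recorded at –80 mV at room temperature. 100 μM NMDA + 10 μM glycine activated the receptors. Steady-state current block was measured across concentrations and fitted with the Hill equation for the concentration-inhibition relationship. At least four experiments, mean ± SD.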

Glutamate NMDA receptor [3] = assay: Displacement of 3[H]ifenprodil from NMDA receptor in Wistar rat brain membrane incubated for 2 hrs by scintillation counting method; format: cell membranes
Outline: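 Rat hippocampal membranes prepared in HEPES/Tris pH 7.6 buffers with repeated EDTA washes, stored in liquid nitrogen. Incubated with [3H]-ifenprodil (40 nM working-solution aliquot) for 2 h at room temperature. Nonspecific binding measured with 10 μM unlabeled ifenprodil. Test compounds over 10^-8 to 10^-3 M. Filtration on polyethyleneimine-soaked GF/B filters, then scintillation counting. Each concentration run in triplicate and averaged.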

[4] = target: T1, Glutamate NMDA receptor (Rattus norvegicus); assay: Negative allosteric modulator activity at NMDA receptor in Wistar rat hippocampal CA1 neuronal membrane assessed as inhibition of NMDA and glycine induced current response by measuring maximum efficacy by whole-cell patch clamp technique; format: cell membranes; details: Hippocampal CA1 neurone, filed as negative allosteric modulator; outline: as §2
Mus musculus = assay: Antidepressant activity in ICR (CD-1) mouse assessed as decrease in immobility time at 160 mg/kg, po and measured after 1 hr by forced swim test; format: functional, organism-based
Outline: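 Adult male ICR (CD-1) mice, 20–25 g, n=10 per group, dosed orally 1 h before a one-day forced swim test. Solutions were prepared on the day. Each mouse swam 5 min in a cylinder with at least 20 cm of water at 24–26°C, with fresh water per animal, and was videotaped. Total immobility (passive floating) was compared with an […] saline/5% DMSO group by Mann-Whitney U-test.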

[5] = target: T1, Glutamate NMDA receptor (Rattus norvegicus); assay: Negative allosteric modulator activity at NMDA receptor in Wistar rat hippocampal CA1 neuronal membrane assessed as inhibition of NMDA and glycine induced current response at 0.3 uM by whole-cell patch clamp technique; format: cell membranes; details: Hippocampal CA1 neurone, filed as negative allosteric modulator; outline: as §1
[6] = target: T1, Glutamate NMDA receptor (Rattus norvegicus); assay: Negative allosteric modulator activity at NMDA receptor in Wistar rat hippocampal CA1 neuronal membrane assessed as inhibition of NMDA and glycine induced current response at 0.03 uM by whole-cell patch clamp technique; format: cell membranes; details: Hippocampal CA1 neurone; outline: as §1
[7] = target: T1, Glutamate NMDA receptor (Rattus norvegicus); assay: Negative allosteric modulator activity at NMDA receptor in Wistar rat hippocampal CA1 neuronal membrane assessed as inhibition of NMDA and glycine induced current response at 3 uM by whole-cell patch clamp technique; format: cell membranes; details: Hippocampal CA1 neurone, filed as negative allosteric modulator; outline: as §1

| SMILES | IC50 (Glutamate NMDA receptor [2]) [µM] | IC50 (Glutamate NMDA receptor [3]) [µM] | Emax [4] [%] | also measured |
| --- | --- | --- | --- | --- |
| OC(CNc1ccccc1)c1ccc(-c2ccccc2)cc1 (configuration not stated) | > 30 | > 100 | – | inhibition ([1]; filed as negative allosteric modulator): 42% |
| OC(COc1ccccc1)c1ccc(-c2ccccc2)cc1 (configuration not stated) | > 30 | > 100 | – | inhibition [1]: 37% |
| CS(=O)(=O)Nc1cccc(NCC(O)c2ccc(-c3ccc(Br)cc3)cc2)c1 (configuration not stated) | 0.05 | 1 | 78 | – |
| CNCCC(Oc1ccc(C(F)(F)F)cc1)c1ccccc1 (configuration not stated) | – | – | – | Activity (Mus musculus): Active |
| NC(COc1cccc(O)c1)c1ccc(-c2ccccc2)cc1 (configuration not stated) | 5 | 41 | 65 | – |
| C[C@H]([C@@H](O)c1ccc(O)cc1)N1CCC(Cc2ccccc2)CC1 | – | – | 62 | – |
| Oc1cccc(OCC(O)c2ccc(-c3ccccc3)cc2)c1 (configuration not stated) | 5 | 30 | 62 | – |
| CCNc1cccc(NCC(O)c2ccc(-c3ccccc3)cc2)c1 (configuration not stated) | > 30 | > 100 | – | inhibition [1]: 10% |
| CS(=O)(=O)Nc1cccc(NCC(O)c2ccc(-c3ccccc3)cc2)c1 (configuration not stated) | 0.1 | 5.4 | 83 | inhibition [5]: 61%; inhibition [6]: 25%; inhibition [7]: 76% |
| Oc1ccc(OCC(O)c2ccc(-c3ccccc3)cc2)cc1 (configuration not stated) | > 30 | > 100 | – | inhibition [1]: 36% |
| Oc1cccc(NCC(O)c2ccc(-c3ccccc3)cc2)c1 (configuration not stated) | 0.45 | 4.2 | 72 | – |
